Measured values of several laboratories.
Lines come from different studies, so protocols differ.
Target: Tyrosine-protein kinase Yes (YES1, Homo sapiens, UniProt P07947)

The remaining signal of `Cc1ccc(NC(=O)c2ccc(C)c(C(F)(F)F)c2)cc1C#Cc1nn(C2CCC(O)CC2)c2ncnc(N)c12` (stereo not shown) is reported as 0% (cell-free assay; 10 µM).
`CC(C)(C)c1nc2c(s1)c1nc(N)ncc1c1ccc(NS(=O)(=O)c3c(F)cccc3F)c(F)c12` has a remaining activity of 124% (enzyme activity; inhibitor; radiometric; 1 µM).
With `CCCOc1ccc(OC)c(F)c1C(=O)c1ccc(C(=O)N[C@@H]2CNC[C@H]2NC(=O)c2ccc3[nH]ncc3c2)cc1` the remaining activity was 41% (enzyme activity; inhibitor; 10 µM).
`COc1cc2ncnc(Nc3ccc(Oc4ccccc4)cc3C)c2cc1OC` has an inhibition of 99% (enzyme activity; inhibitor; 1 µM).
The remaining binding of `Cc1noc([C@H]2C[C@@H](c3ccc(C(F)(F)F)cc3)CN(C(=O)N3CCS(=O)(=O)C3)C2)n1` is reported as 100% (cell-free assay; competition with immobilised ligand; 1 µM).
For `O=C1NC(=O)c2cc(Nc3ccc(F)cc3)c(Nc3ccc(F)cc3)cc21`, the remaining signal was 86.6% (cell-free assay; 0.5 µM).
For `C[C@@H](c1cccc(C#N)c1)n1cc(Cl)cc(C(N)=O)c1=N`, the remaining binding was 93% (cell-free assay; competition with immobilised ligand; 1 µM).
`Cc1ccc(C(=O)NCc2ccsc2)cc1C#Cc1cn(C(C)C)c2ncnc(N)c12` gave an activity vs control of 2% (enzyme activity; inhibitor; 1 µM).
The remaining binding of `CO[C@@H](C)c1c(Nc2ccc([C@H](N(C)C(=O)C3CCS(=O)(=O)CC3)C(F)(F)F)cc2)cnc2cc(Cl)nn12` is reported as 99% (cell-free assay; competition with immobilised ligand; 1 µM).
For `COc1cc(Cl)c(C(=O)N[C@@H](CN[C@H]2CC[C@@H](N)CC2)Cc2ccc(C#N)cc2)cc1-c1ccc(CN[C@H](C)c2ccc(C)cc2)o1`, the remaining activity was 62% (enzyme activity; inhibitor; 1 µM).
The remaining activity of `Cc1cnc(NC2CCOCC2)nc1-n1cnc(C(=O)NC(CN)c2cc(F)cc(Cl)c2)c1` (stereo not shown) is reported as 97% (enzyme activity; inhibitor; radiometric; 1 µM).
The activity vs control of `COc1cc(/C=C/C(=O)CC(=O)/C=C/c2ccc(O)c(OC)c2)ccc1O` is reported as 62% (enzyme activity; inhibitor; 1 µM).
`Nc1nc(NC2CCCCC2)sc1C(=O)c1ccccc1` has a remaining activity of 114% (enzyme activity; inhibitor; 10 µM).
For `CS(=O)(=O)NCC[C@H](NC(=O)c1cncc2c1cnn2-c1ccc(F)cc1)c1ccnc(S(C)(=O)=O)c1`, the remaining binding was 100% (cell-free assay; competition with immobilised ligand; 1 µM).
`N#CCCc1ccc2c(c1)-c1[nH]c3ccc([N+](=O)[O-])cc3c1CC(=O)N2` gave a remaining signal of 35.8% (cell-free assay; 0.5 µM).
With `CCCCN(CCCC)C(=O)CN1C[C@H](c2cc(OC)c3c(c2)OCO3)[C@@H](C(=O)O)[C@@H]1CC(C)(C)CCC` the remaining binding was 100% (cell-free assay; competition with immobilised ligand; 1 µM).
With `O=C(Nc1cnn(-c2csc(C(=O)NC3COC3)c2)c1)Nc1c(F)cccc1Cl` the remaining activity was 91% (enzyme activity; inhibitor; 5 µM).
With `CC/C(=N\NC(=O)NCc1cccc(O)c1)c1ccc(O)c(C)c1O` the inhibition was 4.5% (enzyme activity; inhibitor; 0.1 µM).
The remaining binding of `O=C(O)[C@@H]1[C@@H](Cn2nnc3ccccc3c2=O)CC[C@H]1C(=O)c1ccc(OCCC2CCOCC2)cc1` is reported as 100% (cell-free assay; competition with immobilised ligand; 1 µM).
`COc1cc(Nc2cnc(C#N)c(O[C@H](C)CN(C)C)n2)ncc1-c1cnn(C)c1` has a remaining activity of 39% (enzyme activity; inhibitor; radiometric; 10 µM).
The inhibition of `COc1cccc2c(NCc3ccccc3)nc(-n3c(N)nc4ccccc43)nc12` is reported as -2.4% (target engagement in cells; inhibitor; chemoproteomics; 20 mM).
The remaining activity of `CC(C)(C)C(=O)c1sc(NC2CCCCC2)nc1N` is reported as 109% (enzyme activity; inhibitor; 10 µM).
With `CCCCNc1ncc2c(-c3ccc(F)cc3)nn(C[C@H]3CC[C@H](N)CC3)c2n1` the inhibition was 92.8% (target engagement in cells; inhibitor; chemoproteomics; 20 mM).
With `FC(F)(F)Oc1cccc(-c2cnc3ccc(-c4ccncc4)nn23)c1` the activity vs control was 77% (enzyme activity; inhibitor; radiometric; 5 µM).
`C=CC(=O)Nc1cc(Nc2nccc(Nc3cc(Cl)c(F)cc3C(C)(C)O)n2)c(OC)cc1N1CC[C@@H](N(C)C)C1` gave an inhibition of 51% (enzyme activity; inhibitor; 1 µM).
`CC(C)(O)c1cncc(-c2nc3ccc(F)cc3n2C2CC2)c1` gave a remaining binding of 100% (cell-free assay; competition with immobilised ligand; 1 µM).
`Cn1c(=O)n(-c2ccc(C(C)(C)C#N)cc2)c2c3cc(-c4cnc5ccccc5c4)ccc3ncc21` gave a remaining activity of 69% (enzyme activity; inhibitor; 10 µM).
For `N#CC1(c2ccccn2)CCN(Cc2cc(C(=O)N3CCCC3)c(=O)n3ccccc23)CC1`, the remaining binding was 84% (cell-free assay; competition with immobilised ligand; 1 µM).
The remaining signal of `Cc1ccc(Nc2nccc(N(C)c3ccc4c(C)n(C)nc4c3)n2)cc1S(N)(=O)=O` is reported as 52.6% (cell-free assay; 0.5 µM).
`Cc1ccc(C(=O)Nc2ccc(CN3CCN(C)CC3)c(C(F)(F)F)c2)cc1C#Cc1cnc2cccnn12` gave a remaining activity of 34% (enzyme activity; 23.5 nM).
For `CCN(CC)CCNC(=O)c1c(C)[nH]c(/C=C2\C(=O)Nc3ccc(F)cc32)c1C`, the inhibition was 69% (enzyme activity; inhibitor; 0.3 µM).
